Measurements: ChEMBL document CHEMBL1122935, “3-(1-Indolinyl)benzylamines: a new class of analgesic agents” (J Med Chem, 1985)

What was measured:
Mus musculus [1] = test: Inhibition of PQW-writhing in mice on subcutaneous administration at dose 10 mg/kg; Moderate activity in the range of 35-69%.; type: functional; settings: sc
Mus musculus [2] = test: inhibition of PQW-writhing in mice on subcutaneous administration at dose 10 mg/kg. compound showed moderate activity in the range of 35-69%.; type: functional; settings: sc
Mus musculus [3] = test: inhibition of PQW-writhing in mice on subcutaneous administration at dose 10 mg/kg. compound showed slight activity in the range of 10-34%,; type: functional; settings: sc
Rattus norvegicus [4] = species: Rattus norvegicus; test: The analgesic activity by D'Armour-Smith tail-flick assay in rats.; type: functional
Summary of the method: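 Rat tail-flick test. Compound was given sc in distilled water at 4, 8, 16 and 32 mg/kg, and percent analgesic activity was recorded at each dose. ED50 was calculated by Litchfield-Wilcoxon analysis with 95% confidence limits.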

[5] = Compound was tested for the approximate analgesic lethal dose (ALD50) on rats; type: ADME, organism-based; settings: rat, in vivo; read-out: ALD50
Mus musculus [6] = test: Inhibition of PQW-writhing in mice on subcutaneous administration at dose 10 mg/kg; type: functional; settings: sc
Mus musculus [7] = test: (§1) Oral anti-writhing activity at a dose of 25 mg/kg administered perorally in PQW assay; type: functional
Summary of the method: (§2)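 Mouse phenylquinone writhing assay with the compound given orally at 25 mg/kg. Writhing was induced with 0.125% phenyl-p-benzoquinone in 5% aqueous ethanol, 10 mL/kg ip. Writhes were counted over 10 min after a 5-min wait, and percent inhibition was calculated against vehicle-treated controls.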

Rattus norvegicus [8] = test: as §1; type: functional; summary of the method: as §2
Mus musculus [9] = test: Inhibition of PQW-writhing in mice on subcutaneous administration at dose 10 mg/kg; Slight activity in the range of 10-34%; type: functional; settings: sc
Mus musculus [10] = test: Inhibition of PQW-writhing in mice on subcutaneous administration at dose 25 mg/kg; Range of inhibition 35-69% (moderate activity); type: functional; settings: sc
Mus musculus [11] = test: Inhibition of PQW-writhing in mice on subcutaneous administration at dose 10 mg/kg. compound showed 10-34% inhibition (slight activity); type: functional; settings: sc
Mus musculus [12] = test: inhibition of PQW-writhing in mice on subcutaneous administration at dose 10 mg/kg. compound showed slight activity in the range of 10-34%; type: functional; settings: sc

NCc1cccc(CN2CCc3ccccc32)c1
inhibition in vivo at 10 mg/kg (Mus musculus [1]): 69%

COc1ccc2c(ccn2-c2cccc(CN)c2)c1
inhibition in vivo at 10 mg/kg (Mus musculus [2]): 69%

O=C(Cc1ccccc1)NCc1cccc(N2CCc3ccccc32)c1
inhibition in vivo at 10 mg/kg (Mus musculus [2]): 69%

CCOC(=O)NCc1cccc(N2CCc3ccccc32)c1
inhibition in vivo at 10 mg/kg (Mus musculus [3]): 34%

COc1ccc2c(c1)CCN2c1cccc(CN)c1
inhibition in vivo at 10 mg/kg (Mus musculus [2]): 69%

NCc1cccc(N2CCc3ccccc32)c1
ED50 (Rattus norvegicus [4]): 27 mg/kg | LD50 [5]: > 100 mg/kg | ED50 (Mus musculus [6]): 4.2 mg/kg | inhibition in vivo at 25 mg/kg (Mus musculus [7]): 36% | inhibition in vivo at 25 mg/kg (Rattus norvegicus [8]): 19%

COc1ccc2c(c1)CCN2Cc1cccc(CN)c1
inhibition in vivo at 10 mg/kg (Mus musculus [9]): 34%

NCc1cccc(CN2CCc3cc(Cl)ccc32)c1
ED50 (Mus musculus [6]): 20.2 mg/kg

NCc1cccc(N2CCc3cc(Cl)ccc32)c1
ED50 (Mus musculus [6]): 4.2 mg/kg

NCc1ccccc1N1CCc2ccccc21
ED50 (Mus musculus [6]): 14.1 mg/kg

CN(C)Cc1cccc(N2CCc3ccccc32)c1
inhibition in vivo at 10 mg/kg (Mus musculus [3]): 34%

Nc1ccccc1N1CCc2ccccc21
inhibition in vivo at 25 mg/kg (Mus musculus [10]): 43%

c1cc(CNCC2CC2)cc(N2CCc3ccccc32)c1
inhibition in vivo at 10 mg/kg (Mus musculus [2]): 69%

CC(N)c1cccc(N2CCc3ccccc32)c1 (centres undefined)
inhibition in vivo at 10 mg/kg (Mus musculus [2]): 69%

NCCc1cccc(N2CCc3ccccc32)c1
inhibition in vivo at 10 mg/kg (Mus musculus [2]): 69%

CNCc1cccc(N2CCc3ccccc32)c1
inhibition in vivo at 10 mg/kg (Mus musculus [3]): 34%

NCc1ccc(N2CCc3ccccc32)cc1
inhibition in vivo at 10 mg/kg (Mus musculus [11]): 34%

NCc1cccc(-n2ccc3ccccc32)c1
ED50 (Mus musculus [6]): 19.1 mg/kg

O=C(NCc1cccc(N2CCc3ccccc32)c1)C1CC1
inhibition in vivo at 10 mg/kg (Mus musculus [2]): 69%

c1ccc(CCNCc2cccc(N3CCc4ccccc43)c2)cc1
inhibition in vivo at 10 mg/kg (Mus musculus [3]): 34%

NCc1cccc(-n2ccc3cc(Cl)ccc32)c1
inhibition in vivo at 10 mg/kg (Mus musculus [12]): 34%

NC(c1ccccc1)c1cccc(N2CCc3ccccc32)c1 (centres undefined)
inhibition in vivo at 10 mg/kg (Mus musculus [2]): 69%

CC(C)=CCN1CC[C@]2(C)c3cc(O)ccc3C[C@H]1[C@H]2C [(+)-PENTAZOCINE]
ED50 (Rattus norvegicus [4]): 14.6 mg/kg | ED50 (Mus musculus [6]): 2.3 mg/kg

CCC(=O)O[C@](Cc1ccccc1)(c1ccccc1)[C@H](C)CN(C)C [PROPOXYPHENE]
ED50 (Mus musculus [6]): 3.9 mg/kg
